In assay [1] the test system is J774.A1. Put plainly: Antiproliferative activity against mouse J774.A1 cells after 72 hrs by MTT conversion assay. In kind it is cell-based. To be noted: J774.A1, 72 h. Put shortly:
(§1)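 Cells (3.4 × 10^4) plated in 96-well plates and left to adhere 2 h at 37 °C, 5% CO2/95% air; medium replaced, 1:4 serial dilutions of compound added, incubated 72 h. Viability by MTT conversion, OD read at 620 nm; % dead cells = 100 − (OD treated/OD control) × 100. 6-mercaptopurine serial dilutions run in some experiments.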
On the technique in general: Tetrazolium assays rely on reduction of a dye to a coloured formazan, in cell work by metabolically active cells.

Assay [2] has as its system WEHI-164. Put plainly: Antiproliferative activity against mouse WEHI164 cells after 72 hrs by MTT conversion assay. In kind it is functional, cell-based. As to conditions: WEHI-164, 72 h. An outline of the steps: as §1
Assay [3] has as its system HEK293. Put plainly: Antiproliferative activity against human HEK293 cells after 72 hrs by MTT conversion assay. It is filed as cell-based. To be noted: HEK293, 72 h. Put shortly:
as §1

The structures appear in SMILES notation.

The term IC50 denotes the concentration that inhibits the measured activity by half. Low values mean greater potency in that assay, high ones weaker potency in that assay.

On to `C[C@@H]1O[C@@H](O[C@H]2[C@H](O)[C@@H](O)[C@H](OC[C@H]3O[C@@H](OC(=O)[C@]45CCC(C)(C)C[C@H]4C4=CC[C@@H]6[C@@]7(C)CC[C@H](O[C@H]8OC[C@H](O)[C@H](O[C@@H]9O[C@H](CO)[C@@H](O[C@@H]%10O[C@H](CO)[C@@H](O)[C@H](O)[C@H]%10O)[C@H](O)[C@H]9O)[C@H]8O)C(C)(C)[C@@H]7CC[C@@]6(C)[C@]4(C)CC5)[C@H](O)[C@@H](O)[C@@H]3O)O[C@@H]2CO)[C@H](O)[C@H](O)[C@H]1O`, for which half-maximal inhibition in assay [1] (IC50) required 3000 nM.
On to `CC1(C)CC[C@]2(C(=O)O[C@@H]3O[C@H](CO)[C@@H](O)[C@H](O)[C@H]3O)[C@H](O)C[C@]3(C)C(=CC[C@@H]4[C@@]5(C)CC[C@H](O[C@@H]6O[C@H](C(=O)O)[C@@H](O)[C@H](O)[C@H]6O[C@@H]6O[C@H](CO)[C@@H](O)[C@H](O)[C@H]6O)C(C)(C)[C@@H]5CC[C@]43C)[C@@H]2C1`, for which the IC50 was 190 nM in assay [1], 340 nM in assay [2] and 230 nM in assay [3].
Take `C[C@@H]1O[C@@H](O[C@H]2[C@H](O)[C@@H](O)[C@H](OC[C@H]3O[C@@H](OC(=O)[C@]45CCC(C)(C)C[C@H]4C4=CC[C@@H]6[C@@]7(C)CC[C@H](O[C@H]8OC[C@H](O)[C@H](O[C@@H]9O[C@H](CO)[C@@H](O)[C@H](O)[C@H]9O)[C@H]8O)C(C)(C)[C@@H]7CC[C@@]6(C)[C@]4(C)CC5)[C@H](O)[C@@H](O)[C@@H]3O)O[C@@H]2CO)[C@H](O)[C@H](O)[C@H]1O`: the IC50 in assay [1] was 3600 nM; in assay [2], 7000 nM.
Turning to `C[C@@H]1O[C@@H](O[C@H]2[C@H](O)[C@@H](O)[C@H](OC[C@H]3O[C@@H](OC(=O)[C@]45CCC(C)(C)C[C@H]4C4=CC[C@@H]6[C@@]7(C)CC[C@H](O[C@@H]8O[C@H](C(=O)O)[C@@H](O)[C@H](O)[C@H]8O[C@@H]8O[C@H](CO)[C@@H](O)[C@H](O)[C@H]8O)C(C)(C)[C@@H]7CC[C@@]6(C)[C@]4(C)CC5)[C@H](O)[C@@H](O)[C@@H]3O)O[C@@H]2CO)[C@H](O)[C@H](O)[C@H]1O`, in assay [1], inhibition was half-maximal at 6900 nM (IC50).
Take `C[C@@H]1O[C@@H](O[C@H]2[C@H](O)[C@@H](O)[C@H](OC[C@H]3O[C@@H](OC(=O)[C@]45CCC(C)(C)C[C@H]4C4=CC[C@@H]6[C@@]7(C)CC[C@H](O[C@H]8OC[C@H](O)[C@H](O)[C@H]8O)C(C)(C)[C@@H]7CC[C@@]6(C)[C@]4(C)CC5)[C@H](O)[C@@H](O)[C@@H]3O)O[C@@H]2CO)[C@H](O)[C@H](O)[C@H]1O`: the IC50 in assay [1] turned out to be 2500 nM; in assay [2], 3400 nM.
Regarding `C[C@@H]1O[C@@H](O[C@H]2[C@H](O)[C@@H](O)[C@H](O[C@@H]3[C@@H](O)[C@H](OC[C@H]4O[C@@H](OC(=O)[C@]56CCC(C)(C)C[C@H]5C5=CC[C@@H]7[C@@]8(C)CC[C@H](O[C@H]9OC[C@H](O)[C@H](O[C@@H]%10O[C@H](CO)[C@@H](O[C@@H]%11O[C@H](CO)[C@@H](O)[C@H](O)[C@H]%11O)[C@H](O)[C@H]%10O)[C@H]9O)C(C)(C)[C@@H]8CC[C@@]7(C)[C@]5(C)C[C@H]6O)[C@H](O)[C@@H](O)[C@@H]4O)O[C@H](CO)[C@H]3O)O[C@@H]2CO)[C@H](O)[C@H](O)[C@H]1O`, the 50% inhibitory concentration (IC50) in assay [1] came out at 320 nM; in assay [2], 1700 nM; in assay [3], 1300 nM.
For `CC1(C)CC[C@]2(C(=O)O[C@@H]3O[C@H](CO)[C@@H](O)[C@H](O)[C@H]3O)CC[C@]3(C)C(=CC[C@@H]4[C@@]5(C)CC[C@H](O[C@H]6OC[C@H](O)[C@H](O[C@@H]7O[C@H](CO)[C@@H](O)[C@H](O)[C@H]7O)[C@H]6O)C(C)(C)[C@@H]5CC[C@]43C)[C@@H]2C1`, the values for the 50% inhibitory concentration (IC50) in assay [1] and in assay [2] were 3900 nM and 4600 nM, respectively.
In assay [1], `C[C@@H]1O[C@@H](O[C@H]2[C@H](O)[C@@H](O)[C@H](O[C@@H]3[C@@H](O)[C@H](OC[C@H]4O[C@@H](OC(=O)[C@]56CCC(C)(C)C[C@H]5C5=CC[C@@H]7[C@@]8(C)CC[C@H](O[C@H]9OC[C@H](O)[C@H](O[C@@H]%10O[C@H](CO)[C@@H](O[C@@H]%11O[C@H](CO)[C@@H](O)[C@H](O)[C@H]%11O)[C@H](O)[C@H]%10O)[C@H]9O)C(C)(C)[C@@H]8CC[C@@]7(C)[C@]5(C)CC6)[C@H](O)[C@@H](O)[C@@H]4O)O[C@H](CO)[C@H]3O)O[C@@H]2CO)[C@H](O)[C@H](O)[C@H]1O` gave an IC50 of 9000 nM. In other words, the single-digit micromolar range.

The record behind these values is ChEMBL document CHEMBL1157383, “Antiproliferative oleanane saponins from Meryta denhamii” (J Nat Prod, 2008).
